Results on three compounds are retold here after ChEMBL document CHEMBL1142995, “Probing the pharmacophore of ginkgolides as glycine receptor antagonists” (J Med Chem, 2007).

pIC50: −log10 of the molar value.

Type in all cases: cell-based
Assay [1] concerns the target T1, Glycine receptor subunit alpha-1 (Homo sapiens, UniProt P23415).
T1 sequence (P23415 whole entry): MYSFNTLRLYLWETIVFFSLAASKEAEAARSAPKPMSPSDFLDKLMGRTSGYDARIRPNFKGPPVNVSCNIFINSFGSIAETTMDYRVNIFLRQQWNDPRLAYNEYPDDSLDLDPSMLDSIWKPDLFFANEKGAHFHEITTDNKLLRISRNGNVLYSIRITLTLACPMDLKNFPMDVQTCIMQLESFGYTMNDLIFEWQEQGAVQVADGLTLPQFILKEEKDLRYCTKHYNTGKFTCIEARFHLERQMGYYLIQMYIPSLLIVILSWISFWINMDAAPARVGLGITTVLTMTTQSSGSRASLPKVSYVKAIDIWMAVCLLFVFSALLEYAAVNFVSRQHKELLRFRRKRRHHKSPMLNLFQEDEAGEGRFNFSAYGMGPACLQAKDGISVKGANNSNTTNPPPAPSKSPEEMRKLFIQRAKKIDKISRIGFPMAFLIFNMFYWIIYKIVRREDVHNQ
As to the kind of experiment: Activity at human alpha1GlyR expressed in HEK293 cells assessed as inhibition of 3000 uM glycine-induced current by whole-cell patch clamp experiment. The procedure, abridged: (§1)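 α1 GlyR-HEK293 cells, whole-cell patch clamp. Antagonist co-applied with 30 or 3000 µM glycine by gravity perfusion. Peak current normalised to that glycine concentration alone and fitted to Hill equation for IC50 and slope. Mean with 95% CI, 5 cells per glycine concentration.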
A general note: Patch clamp records ionic current or voltage across a cell membrane.

Assay [2] has as its target T1, Glycine receptor subunit alpha-1. As to the kind of experiment: Activity at human alpha-1GlyR expressed in HEK293 cells assessed as inhibition of 30 uM glycine-induced current by whole-cell patch clamp experiment. The procedure, abridged:
as §1

Assay [3] has the same target. As to the kind of experiment: Activity at human alpha-1GlyR expressed in HEK293 cells by FMP assay. The procedure, abridged: (§2)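 Stable HEK293 lines (α1: G418; α1β: G418 + hygromycin B; α2: hygromycin B) plated on poly-D-lysine 16-24 h. Loaded with FMP dye in HBSS/20 mM HEPES pH 7.4, antagonist present, 30 min at 37 °C. Fluorescence ex 530/em 560 nm read up to 1 min after glycine: 200 µM (α1, α1β) or 500 µM (α2). Duplicates, ≥3 experiments; IC50 from maximal responses.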

Assay [4] has the same target. As to the kind of experiment: Activity at human alpha-1-beta-GlyR expressed in HEK293 cells by FMP assay. The procedure, abridged:
as §2

The target is the same in assay [5]. As to the kind of experiment: Activity at human alpha-1GlyR expressed in HEK293 cells assessed as inhibition of 300 uM glycine-induced current by whole-cell patch clamp experiment.
For assay [6], the target named is T2, Glycine receptor subunit alpha-2 (Homo sapiens, UniProt P23416).
T2 sequence (P23416 whole entry): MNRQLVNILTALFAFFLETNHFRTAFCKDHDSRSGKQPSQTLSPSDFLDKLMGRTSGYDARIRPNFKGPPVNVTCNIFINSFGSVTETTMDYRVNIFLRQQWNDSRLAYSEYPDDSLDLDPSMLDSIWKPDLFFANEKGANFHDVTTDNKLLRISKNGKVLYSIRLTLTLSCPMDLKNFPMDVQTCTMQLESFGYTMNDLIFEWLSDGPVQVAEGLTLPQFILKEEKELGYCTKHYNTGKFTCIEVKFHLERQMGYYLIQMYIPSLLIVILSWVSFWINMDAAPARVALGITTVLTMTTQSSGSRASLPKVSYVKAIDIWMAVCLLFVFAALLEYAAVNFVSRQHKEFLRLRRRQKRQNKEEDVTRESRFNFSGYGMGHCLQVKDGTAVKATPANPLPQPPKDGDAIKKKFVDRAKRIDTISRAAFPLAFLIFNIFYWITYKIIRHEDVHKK
As to the kind of experiment: Activity at human alpha-2GlyR expressed in HEK293 cells by FMP assay. The procedure, abridged: as §2

For orientation: pIC50 means the negative decadic logarithm of the IC50, by convention in mol/L. As for `C[C@@H]1C(=O)O[C@H]2[C@H](O)[C@]34[C@@H]5OC(=O)[C@]3(O[C@@H]3OC(=O)[C@H](O)[C@@]34[C@H](C(C)(C)C)[C@H]5O)[C@@]12O` [GINKGOLIDE C], the pIC50 is 5.23 in assay [1]; 5.62 in assay [2]; 5.33 in assay [3]; 5.62 in assay [4]; 5.77 in assay [5]; 5.09 in assay [6].

As to `C[C@@H]1C(=O)O[C@@H]2[C@H]1[C@@]13OC4OC(=O)[C@H](O)C45[C@H](C(C)(C)C)[C@@H](O)C(OC1=O)[C@]53[C@H]2O` (some centres undefined) [GINKGOLIDE M], the pIC50 in assay [3] is 6.11; in assay [4] it was 6.25; in assay [5], 6.19; in assay [6], 5.89.

Regarding `C[C@@H]1C(=O)O[C@H]2[C@H](O)[C@@]34[C@H]5C[C@@H](C(C)(C)C)[C@]36[C@@H](OC(=O)[C@@H]6O)O[C@@]4(C(=O)O5)[C@@]12O` [GINKOLIDE B], the pIC50 was 5.54 in assay [3], 5.68 in assay [4], 5.77 in assay [5] and 5.43 in assay [6].
